# High-throughput results (PubChem BioAssay)
# Sampled rows, rich in hits. Any-hit rate of the full collection: about 29%.
# Ecoli tolC = blocks growth of E. coli BW25113 tolC mutant | OD615 | growth inhibition, % at 10 µM (by protocol) | 65,000 tested, 2.2% active | AID 573;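 active means growth inhibition at or above a cutoff equal to the mean over every tested compound plus 3 SD, cut at about 60% in these data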;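 further: growth measured after 20 h incubation at 37 °C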
#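 Test system – E. coli BW25113 ΔtolC::kan, tolC deletion mutant strain · Detection – OD at 615 nm · Buffer or medium – LB with kanamycin 50 µg/mL · Times – 20 h compound exposure of bacteria at 37 °C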
# CYP2C19 inh = human CYP2C19 inhibition | P33261 | 96,000 tested, 21% active | inhibition, % at 5 µM | CYP2C19 Supersomes, luciferin-H EGE luminescence, 30 min;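 active means CYP2C19 inhibition above a set limit at 5 µM in the primary screen, cut at about 50% in these data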
# CYP2C19 act = activators of human cytochrome P450 2C19; P33261; recombinant CYP2C19, luciferin-H EGE luminescence; active compounds read high; 0 = fully inhibited enzyme, 1 = untreated enzyme; activation factor at 5 µM; 96,000 tested, under 10 active; AID 1025;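 active means activation factor of at least 2 at 5 µM in the primary screen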
# Ecoli WT expand = E. coli BW25113 growth inhibition, expanded screen | AID 710 | growth inhibition, % at 100 µM | OD600 absorbance | 98,000 tested, 0.15% active;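 active means growth inhibition above about 50% at one test dose, limit read from the data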;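 further: growth measured after 20 h incubation at 37 °C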
# CYP2C9 inh = inhibitors of human CYP2C9. P11712. CYP2C9 Supersomes, luciferin-H conversion, luminescence. inhibition, % at 5 µM. 96,000 tested, 20% active. AID 777;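 active means blocking of liver enzyme CYP2C9 beyond about 50% at 5 µM, limit read from the data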
# Target sequence (P11712 whole entry, looked up): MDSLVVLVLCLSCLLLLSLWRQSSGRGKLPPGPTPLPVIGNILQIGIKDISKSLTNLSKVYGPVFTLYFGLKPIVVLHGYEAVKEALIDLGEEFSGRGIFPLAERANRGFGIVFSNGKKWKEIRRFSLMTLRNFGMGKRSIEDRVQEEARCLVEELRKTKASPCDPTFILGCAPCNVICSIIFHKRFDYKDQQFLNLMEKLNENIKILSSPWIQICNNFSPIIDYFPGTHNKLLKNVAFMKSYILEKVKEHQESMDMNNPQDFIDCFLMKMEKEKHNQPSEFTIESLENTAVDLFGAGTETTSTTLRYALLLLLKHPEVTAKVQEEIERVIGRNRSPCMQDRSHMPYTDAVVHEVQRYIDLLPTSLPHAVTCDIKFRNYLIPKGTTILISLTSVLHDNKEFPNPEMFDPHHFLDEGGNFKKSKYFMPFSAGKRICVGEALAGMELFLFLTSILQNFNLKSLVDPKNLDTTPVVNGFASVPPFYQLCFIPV
# CYP2C9 activ = increases human cytochrome P450 2C9 activity | AID 1024 | recombinant CYP2C9, luciferin-H conversion, luminescence; active compounds read high; factor 1 = untreated enzyme, 0 = blocked | P11712 | activation factor at 5 µM | 96,000 tested, 1.4% active;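 active means activation factor of 2 or more for CYP2C9 at a 5 µM dose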
# Hits are given with their value; - = inactive; . = no result shown.
SMILES,Ecoli tolC,CYP2C19 inh,CYP2C19 act,Ecoli WT expand,CYP2C9 inh,CYP2C9 activ
O=C(C1CCCN(S(=O)(=O)c2cccc3nonc23)C1)N1CCN(c2cccc(Cl)c2)CC1 (stereo not drawn),.,-,-,-,-,-
Cc1cc(C)n2nc3nc4c(cc3c2n1)CCCC4,-,-,-,-,-,-
COc1ccc(NCc2cc3ccccc3[nH]c2=O)cc1,-,82,-,-,-,-
CC(=O)N1CCN=C1SCc1ccccc1Cl,-,-,-,-,-,2.6
Cn1ncc(Cl)c1C(=O)N1CCCc2ccccc21,.,54,-,-,63,-
CC1CCCCN1CCNC(=O)c1cnn2ccccc12 (stereo not drawn),-,-,-,-,-,-
CC1(C)Cc2ccccc2-c2nnc(SCC(=O)N3CCc4ccccc43)n21,-,-,-,-,53,-
COc1ccccc1NC(=O)N(C1CCCC1)C1CCN(C(C)=O)CC1,-,-,-,-,-,-
CCOC(=O)N1CCN(S(=O)(=O)c2ccc(OC)c(Cl)c2Cl)CC1,-,99,-,-,-,-
COCCn1c(SCC#N)nnc1-c1ccccc1O,-,-,-,-,-,-
CCOc1ccccc1Cn1c(=O)oc2ccc(C)cc21,-,.,.,.,.,.
CCCc1nc2ccccc2c(=O)n1/N=C/c1c(C)[nH]n(-c2ccc(C)cc2)c1=O,-,-,-,-,67,-
O=C(Nc1ccccc1)OCN1C(=O)c2ccccc2C1=O,.,-,-,-,-,-
C=CCNS(=O)(=O)c1ccc(OCC(=O)OC)cc1,-,70,-,-,71,-
CCCn1nc(CC(=O)OCC)c2ccccc2c1=O,.,-,-,-,-,-
CCCSc1nc(C)cc(C)c1C(N)=O,.,-,-,-,-,-
O=C(Nc1cccc(Cl)c1)N1CCN2C(=O)c3ccccc3C12c1ccccc1 (stereo not drawn),.,-,-,-,57.2,-
CCN(CC)CCOC(=O)c1ccc(NC(=O)C2(c3ccccc3)CCCC2)cc1,.,-,-,-,-,-
CC(c1ccco1)N(C(=O)Nc1ccc(Cl)cc1)c1ccccn1 (stereo not drawn),-,85,-,-,56,-
CCc1nccn1S(=O)(=O)c1ccc(Br)cc1Br,-,92,-,-,59,-
CC(OC1=CC(=O)CCC1)C(=O)c1ccccc1 (stereo not drawn),-,-,-,-,-,-
Cc1sc2ncnc(N3CCN(CCOc4ccc(Cl)cc4)CC3)c2c1C,.,97,-,-,99,-
Cn1cnnc1SCC(=O)Nc1cccc(C(=O)O)c1,.,-,-,-,-,-
O=C(NCCc1ccc(Cl)cc1)C1CCC(=O)N1Cc1ccccc1Cl (stereo not drawn),.,-,-,-,-,-
COC(=O)c1c(-c2ccc(F)cc2)noc1N,-,-,-,-,-,-
SMILES,Ecoli tolC,CYP2C19 inh,CYP2C19 act,Ecoli WT expand,CYP2C9 inh,CYP2C9 activ
CC(C)c1cc(C(N)=O)c(NC(=O)c2cccc(COc3ccc(Cl)cc3)c2)s1,.,74.0,-,-,71.9,-
O=S(=O)(/C=C/c1ccccc1)N1CCN(c2ccccc2)CC1,-,-,-,-,-,-
C/C(O)=C(/C#N)c1nc2ccccc2[nH]1,-,-,-,-,-,-
CC(NC(=O)Nc1ccccc1O)(C(F)(F)F)C(F)(F)F,-,-,-,-,-,-
O=C(c1ccc2c(c1)OCO2)N1CCCC1,.,-,-,-,-,-
COc1cc(-c2nnc(SCc3ccccc3Cl)o2)cc(OC)c1OC,77,-,-,-,-,-
COc1ccc2c(c1)nc(N)n2Cc1ccccc1,-,85.1,-,-,-,-
O=c1cc(Cn2ccnc2)c2cc3c(cc2o1)CCC3,-,100.4,-,-,-,-
O=C(NC1CCCCC1)c1cc(-c2ccco2)on1,-,-,-,-,-,2.8
CC(C)C(c1nnnn1Cc1ccc(F)cc1)N1CCSCC1 (stereo not drawn),-,.,.,-,.,.
COc1ccc(-c2nnnn2CCc2ccccc2)cc1,-,97.9,-,-,71.4,-
CS(=O)(=O)N1CCN(C(=O)c2csc3ccccc23)CC1,-,-,-,-,-,-
COc1ccccc1NC(=O)CNC(=O)c1ccc(F)cc1,-,-,-,-,-,-
C=CCn1c(SCc2cccnc2)nnc1-c1ccncc1,-,-,-,-,-,-
CCOc1ccc(C(C)=O)cc1CC(C(N)=O)C(N)=O,.,-,-,-,-,-
COCC(=O)N(CCc1ccc(OC)c(OC)c1)Cc1nc2ccccc2c(=O)[nH]1,-,57.5,-,-,-,-
CCC(C)N1C(=O)CCC1C(=O)O (stereo not drawn),.,-,-,-,-,-
Cc1cc(/C=N\NC(=O)CC(=O)NC2CCCCC2)c(C)n1-c1ccc(Cl)c(Cl)c1,.,-,-,-,-,-
CCn1cc(C(=O)N2CCOCC2)c(=O)c2cc(S(=O)(=O)N(C)C)ccc21,-,-,-,-,-,-
Cc1ccc(Cn2nnc3c(=O)[nH]c(C4CCCN(C(=O)Nc5ccc(F)cc5)C4)nc32)cc1 (stereo not drawn),-,-,-,-,-,-
O=C(c1ccc2ccccc2c1)N1CCN(c2ccc(C(F)(F)F)cn2)CC1,.,-,-,-,-,-
CC(=O)N1CCC2(CC1)CC(=O)c1cc(OCC(=O)NCc3ccc(C)cc3)ccc1O2,-,-,-,-,-,-
COc1cccc(NC(=O)C(=O)N/N=C/c2cc(C)n(-c3ccc(Cl)c(Cl)c3)c2C)c1,.,57,-,-,-,-
O=C(Oc1cccc(Oc2ccccc2)c1)N1CCOCC1,-,63,-,-,-,-
C=CCSc1nnc(NC(=O)c2ccc(Cl)nc2)s1,.,-,-,-,-,-
SMILES,Ecoli tolC,CYP2C19 inh,CYP2C19 act,Ecoli WT expand,CYP2C9 inh,CYP2C9 activ
CCOC(=O)c1c(C)[nH]c(C)c1C(=O)CSc1nnc(-c2ccncc2)n1Cc1ccccc1,.,100.3,-,-,97.8,-
Cc1n[nH]c(C)c1C(=O)CC1(O)C(=O)N(Cc2ccccc2)c2ccc(Br)cc21 (stereo not drawn),.,98.9,-,-,60.9,-
CCCN(CCC)C(C(=O)Nc1cccc(OC)c1)c1ccccc1 (stereo not drawn),-,88,-,-,89,-
CCCN1Cc2cccc(C(=O)NCc3cccs3)c2C1=O,-,73,-,-,52,-
COc1cccc(NC(=O)C(NCC2CCCCC2)c2ccccc2)c1 (stereo not drawn),.,79,-,-,77,-
CCCNC(=O)N1CCN(c2nc(C(C)C)c3c(c2C#N)CC(C)(C)OC3)CC1,-,87,-,-,80,-
CSc1nc2ccccc2n1CC(=O)Nc1ccccc1,-,93,-,-,79,-
